DDE Tn6 FP inh = inhibitors of Tn6 peptide binding to fibrin DD(E), primary screen, biochemical, fluorescence polarization, human fibrin, Tn6 probe. Fibrinogen beta chain (Homo sapiens), P02675. Fibrin DD(E) TRITC-Tn6 fluorescence polarization displacement. inhibition, % at 8.3 µM. 0.21% of 370,000 active;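 active means inhibition above a per-campaign cutoff: mean of compounds within control limits plus 3 SD, cut at about 15% in these data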;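 further: 0% = median of all compound wells on the plate and 100% = blocking peptide control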
FID counter = compounds displacing fluorescent DNA intercalator, primary screen, artefact control for HCV NS3 helicase inhibitor project, biochemical, FID fluorescence. DNA fluorescent intercalator displacement. inhibition, % at 7.9 µM. 0.17% of 290,000 active. AID 1845, 2009; in the data active means inhibition above about 37%;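 further: 0% = vehicle and 100% = reference compound; higher means more ethidium bromide displaced from hairpin DNA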
PLCg1 inh = PLC-gamma1 enzyme inhibitors, primary screen, biochemical, fluorescence, purified enzyme; 1-phosphatidylinositol 4,5-bisphosphate phosphodiesterase gamma-1 (Homo sapiens), P19174; fluorogenic substrate; inhibition, % at 12.2 µM; 0.84% of 370,000 active; AID 720700, 2013
Target sequence (P19174 whole entry, looked up): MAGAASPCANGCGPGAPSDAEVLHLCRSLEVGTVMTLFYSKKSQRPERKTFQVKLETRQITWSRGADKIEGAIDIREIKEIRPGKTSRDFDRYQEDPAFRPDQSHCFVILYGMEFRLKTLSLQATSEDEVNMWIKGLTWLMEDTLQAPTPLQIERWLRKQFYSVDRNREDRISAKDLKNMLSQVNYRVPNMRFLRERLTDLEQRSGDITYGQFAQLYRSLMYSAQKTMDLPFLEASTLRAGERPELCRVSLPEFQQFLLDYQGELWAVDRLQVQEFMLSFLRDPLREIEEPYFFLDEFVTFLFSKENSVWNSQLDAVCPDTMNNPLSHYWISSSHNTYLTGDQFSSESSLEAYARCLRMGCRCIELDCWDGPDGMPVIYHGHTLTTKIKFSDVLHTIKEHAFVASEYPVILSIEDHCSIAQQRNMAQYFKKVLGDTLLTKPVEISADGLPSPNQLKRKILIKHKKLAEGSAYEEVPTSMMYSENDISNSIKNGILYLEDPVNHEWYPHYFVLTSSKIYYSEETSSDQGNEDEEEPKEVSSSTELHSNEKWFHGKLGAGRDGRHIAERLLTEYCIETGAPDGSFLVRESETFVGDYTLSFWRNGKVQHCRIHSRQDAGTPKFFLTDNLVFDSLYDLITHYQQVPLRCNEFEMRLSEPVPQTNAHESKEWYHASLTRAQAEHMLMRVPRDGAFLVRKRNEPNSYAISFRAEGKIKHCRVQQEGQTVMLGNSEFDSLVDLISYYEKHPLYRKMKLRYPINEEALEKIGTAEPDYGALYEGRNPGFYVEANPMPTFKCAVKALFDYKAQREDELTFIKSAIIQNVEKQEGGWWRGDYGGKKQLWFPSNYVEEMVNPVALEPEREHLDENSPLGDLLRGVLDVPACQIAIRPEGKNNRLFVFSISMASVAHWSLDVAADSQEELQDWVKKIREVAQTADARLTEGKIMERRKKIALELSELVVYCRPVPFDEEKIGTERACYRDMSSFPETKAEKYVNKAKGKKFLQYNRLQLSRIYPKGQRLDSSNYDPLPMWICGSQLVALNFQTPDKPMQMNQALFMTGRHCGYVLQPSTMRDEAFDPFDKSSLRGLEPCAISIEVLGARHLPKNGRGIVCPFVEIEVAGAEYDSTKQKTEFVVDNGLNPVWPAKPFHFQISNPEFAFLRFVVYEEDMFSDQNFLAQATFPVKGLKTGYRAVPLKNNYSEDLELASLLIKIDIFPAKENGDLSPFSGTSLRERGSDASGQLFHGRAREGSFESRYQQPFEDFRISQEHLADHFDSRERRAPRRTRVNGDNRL
PLCb3 inh = human PLC-beta3 inhibitors, primary screen, biochemical, fluorescence; Purified PLC-beta3, fluorogenic substrate; inhibition, % at 12.2 µM; 0.18% of 370,000 active; AID 720704, 2013; in the data active means inhibition above about 11%;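 further: 0% = median of compound wells on plate and 100% = full blocker control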
DDE Tn7 FP inh = inhibitors of Tn7 peptide binding to fibrin DD(E), primary screen, biochemical, fluorescence polarization, human fibrin, Tn7 probe; Fibrinogen beta chain (Homo sapiens), P02675; FP displacement of FITC-Tn7 peptide from fibrin DD(E); 0% = median of compound wells per plate; inhibition, % at 8.3 µM; 0.13% of 370,000 active; AID 720508, 2013;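 active means inhibition above the mean of compounds falling within the control limits plus 3 SD of them, cut at about 14% in these data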;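 further: 0% = plate median of compound wells and 100% = 10 µM Aha-Tn7 peptide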
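Test system – human fibrin DD(E) · Times – 10 min preincubation, 3 h with tracer, room temperature · Detection – fluorescence polarization of the labelled Tn7 tracer · Measure – percent inhibition normalized to high-control wells · Benchmarks – high control wells with 10 µM unlabelled Aha-Tn7 peptide (full inhibition) · Repeats – singlicate testing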
PLCgamma1 ctr = PLC-gamma1 enzyme inhibitors, counter-screen for PLC-beta3 inhibitor project, biochemical, fluorescence. 3.1% of 3,300 active. inhibition, % at 12.3 µM. purified PLC-gamma1, fluorogenic substrate. shares compounds with PLCg1 inh
PLCbeta3 conf = PLC-beta3 inhibitor confirmation, biochemical, fluorescence, purified enzyme; fluorogenic substrate fluorescence; inhibition, % at 12.3 µM; AID 743261, 2014; shares compounds with PLCg1 inh; 1% of 3,300 active; in the data active means inhibition above about 11%
The depositor's hits bear a star; / = no result shown. Hits are enriched below; roughly 1.4% of the tested compounds scored in any of these assays. Unless noted, no stated cut-off is given here; in the data, active means inhibition above about 9.5%; inactive means the rest.

SMILES | DDE Tn6 FP inh | FID counter | PLCg1 inh | PLCb3 inh | DDE Tn7 FP inh | PLCgamma1 ctr | PLCbeta3 conf
O=C(O)C[C@H]1c2cc(F)ccc2S(=O)(=O)N1C1CCCCC1 | 4.2 | / | 4.4 | 0.7 | 3.2 | / | /
Cc1cccnc1NC(=O)Nc1ccc(F)cc1 | 8.9 | 1.9 | -2.4 | 1.0 | -4.5 | / | /
CCN1CCN(CC(=O)NC2CCCCC2)C(=O)C1=O | 0.4 | -3.4 | 6.7 | 6.7 | -5.7 | / | /
Cc1ccc(OCCCC(=O)NNC(=O)c2ccncc2)cc1 | 10.0 | / | 1.5 | -4.1 | -1.5 | / | /
CC(C)N(C(=O)[C@H]1C[C@H](CC(=O)NCCN2CCOCC2)C(=O)N2CCc3c([nH]c4ccc(Cl)cc34)[C@]12C)C(C)C | -1.5 | / | 9.9* | 3.4 | -2.7 | -7.3 | -1.3
CS(=O)(=O)N(CCc1ccccc1)CC(=O)N1CCCCCC1 | -6.2 | / | 2.0 | 12.6* | -3.9 | -6.8 | -2.9
Cc1ccc(C(OCC(O)CNCc2ccc(F)cc2)c2ccccc2)cc1 (configuration not stated) | -2.4 | 27.1 | 17.5* | 9.6 | 1.7 | 2.9 | 5.3
O=C(COc1cccc(Br)c1)N/N=C1\CCSC1 | 6.9 | 1.1 | 0.6 | -4.6 | -1.1 | / | /
O=C(CNC(=O)C1CCCCC1)Nc1cc(Cl)ccc1Cl | -0.4 | -1.9 | 11.4* | 7.9 | -2.3 | -1.9 | 2.8
COc1ccc(N2CCN(C(=O)C(=O)c3c[nH]c4ccccc34)CC2)cc1 | 3.0 | -25.1 | 9.8* | -2.1 | -2.7 | -4.4 | -1.2
COc1ccc(NC2CCCN(C(=O)c3ccc(C)c(N4CCNC4=O)c3)C2)cc1 (configuration not stated) | -6.5 | -14.7 | 3.0 | -4.3 | -2.5 | / | /
O=C1c2ccccc2C(=O)N1CCc1nc2ccccc2c(=O)n1CCCn1ccnc1 | 0.8 | 2.6 | -2.5 | 1.5 | -3.1 | / | /
COC(=O)[C@]12CCCCC=C1N(Cc1ccc(OC)cc1)C(=O)[C@@H]2CC(=O)N1CCN(C(=O)C2CC2)CC1 | 9.3 | / | 11.6* | 8.8 | -1.6 | -3.6 | -0.7
O=C(Cc1ccc(NC(=O)C2CCN(C(=O)C3CCCCC3)CC2)cc1)Nc1ccc(C(=O)N2CCOCC2)cc1 | -0.6 | / | 12.9* | 9.7 | -1.7 | 0.2 | 3.3
CN(Cc1cn(C)nc1-c1ccc(Oc2ccccc2)cc1)Cc1cnc2ccccn12 | 6.4 | 3.2 | 5.2 | -2.8 | -0.8 | / | /
Cc1ccccc1C(=O)NC(C)c1ccc2c(c1)CCCC2 (configuration not stated) | -1.3 | -24.5 | 10.3* | 13.1* | 6.5 | 1.8 | 6.9
Clc1ccc(-c2c[n+](Cc3ccc(Cl)cc3Cl)c3n2CCCCC3)cc1 | -2.9 | 15.1 | 11.1* | 5.6 | -3.2 | -2.2 | -0.2
O=S(=O)(CS(=O)(=O)c1ccc(Br)cc1)c1ccc(Br)cc1 | 1.1 | / | 27.0* | 0.5 | 7.3 | 21.4* | 1.3
CC(C)(C)c1ccc(C(=O)NNC(=O)c2ccncc2)cc1 | 6.8 | -1.8 | -1.6 | -3.8 | -5.4 | / | /
CC1CCN(C(=O)c2ncn(C)c2C(=O)N2CCC(C)CC2)CC1 | 4.0 | / | -1.2 | 0.3 | 4.7 | / | /
COc1ccc(NC(=O)N(C)C[C@H]2Oc3c(NC(=O)C4CCCCC4)cccc3C(=O)N([C@H](C)CO)C[C@@H]2C)cc1 | 2.4 | / | -0.1 | 3.0 | -0.2 | / | /
Cc1nc(Nc2ccc(Br)cc2Br)c([N+](=O)[O-])c(=O)[nH]1 | -0.7 | / | 0.2 | 0.9 | 2.2 | / | /
CC(C)Oc1ccc(N2CC(C(=O)Nc3ccc(N4CCOCC4)cc3)CC2=O)cc1 (configuration not stated) | -1.8 | -10.6 | 12.5* | 12.2* | -0.1 | 4.7 | 3.9
O=[N+]([O-])c1cc(C(F)(F)F)ccc1NCCCCNS(=O)(=O)c1ccc(Cl)cc1 | 6.5 | 0.0 | 4.9 | 11.1* | -3.1 | 9.3 | 4.8
CC(C)c1cc(=O)n2[nH]c(SCc3ccccc3Cl)nc2n1 | -11.1 | -8.5 | 13.0* | -4.8 | 4.7 | -3.3 | -1.6
SMILES | DDE Tn6 FP inh | FID counter | PLCg1 inh | PLCb3 inh | DDE Tn7 FP inh | PLCgamma1 ctr | PLCbeta3 conf
Cc1ccc(/C=C/C(=O)O)cc1S(=O)(=O)NC1CCS(=O)(=O)C1 (configuration not stated) | -0.9 | 1.4 | 11.2* | 8.3 | -4.1 | -0.5 | 1.2
Cc1[nH]c2ccccc2c1C(=O)C(=O)NCC1CCCO1 (configuration not stated) | 8.4 | -3.1 | 0.9 | -3.4 | 3.1 | / | /
CCOC(=O)Cc1c(C)nc(N)[nH]c1=O | -3.6 | 2.7 | 0.7 | -2.0 | -3.4 | / | /
CN1CCN(CC(=O)Nc2c(C(=O)C3CC3)oc3ccccc23)CC1 | 8.0 | 25.8 | 10.7* | 5.2 | -1.2 | -4.0 | -0.5
CCCC(=O)NNC(=O)CCC(=O)Nc1ccccc1Cl | 11.6 | 4.9 | 10.1* | -0.5 | -0.7 | -4.2 | -1.6
CCOc1ccc(OCCCC(=O)NNC(=O)c2ccncc2)cc1 | -7.0 | / | 14.6* | 7.4 | -2.7 | 8.3 | 1.9
CCCCC(O)(CCCC)C(=O)NN(C(=O)OCC)c1ccccc1 | 2.4 | -11.0 | -0.7 | 0.5 | 0.1 | / | /
O=C(CN1CCN(C(=O)N2CCCCC2)CC1)Nc1ccc(F)cc1 | -2.2 | -7.0 | 10.8* | -1.9 | 0.6 | 0.5 | -5.8
C/C(=N\Nc1nc(-c2cc(C)ccc2C)cs1)c1cc2ccccc2oc1=O | -2.4 | -7.0 | 10.4* | 3.6 | -6.6 | -19.1 | -20.2
Cc1c(C(=O)NCc2ccccn2)oc2ccc(S(=O)(=O)N3CCC4(CC3)OCCO4)cc12 | -4.3 | -28.6 | 0.3 | 0.3 | 7.0 | / | /
Cc1oc(C)c(C(N)=O)c1C(N)=O | 5.0 | 1.1 | 7.1 | 11.0* | 1.4 | -6.3 | -2.9
CCCC(CCC)=NNc1ccc(S(=O)(=O)Nc2ccccc2OC)cc1[N+](=O)[O-] | 2.8 | 0.5 | 1.7 | 4.7 | -0.5 | / | /
COCCCNC(=O)c1ccc(CS(=O)(=O)Cc2cccc(C)c2)o1 | -3.3 | -14.7 | 0.7 | 2.1 | 11.3 | / | /
CN(CC(=O)Nc1cccc(F)c1)C(=O)Cc1n[nH]c(=O)c2ccccc12 | -8.0 | / | 0.0 | 1.7 | 5.1 | / | /
N#Cc1c(NC(=O)C2CC(c3ccccc3O)=NO2)sc2c1CCC2 (configuration not stated) | 4.9 | 0.9 | 14.1* | 0.1 | -2.1 | -3.7 | -2.0
